An excerpt weighted towards active compounds, which were near 5.6% of everything screened.
UPR XBP1 act: adaptive UPR (XBP1) activation; hit rate 0.33% among 330,000; activation, % at 20 µM; CHO-XBP1 luciferase reporter, IRE1-XBP1 UPR activation, luminescence; percent of tunicamycin response, DMSO as zero;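 active means versus positive control, 20 µM dose yields 30% or more activation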;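 further: 100% = tunicamycin at 10 µg/mL and 0% = DMSO only wells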
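Signal: luciferase luminescence; Assay system: CHO-XBP1 luciferase reporter cells; Amount: one thousand reporter cells per well; Dosing: 20 µM single concentration, DMSO 1%; Benchmarks: high control tunicamycin 10 µg/mL final, low control DMSO vehicle only; Schedule: 6 h compound exposure at 37 °C, 5% CO2; Evaluation: percent activation relative to tunicamycin reference.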
MPTP inh: permeability transition pore inhibition; isolated mouse mitochondria, Ca2+ swelling absorbance, 30 min; inhibition, % at 10 µM; hit rate 1.4% among 360,000; AID 602449;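 active means inhibition of 50% or more, scaled per plate between neutral and stimulator controls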;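 further: 0% = DMSO wells given calcium and 100% = 1 mM EGTA wells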
CHOP inh: CHOP inhibition in unfolded protein response; AID 2732; inhibition, % at 10 µM; hit rate 3.8% among 220,000; CHO-K1 CHOP-promoter luciferase, tunicamycin-induced, 15-18 h;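 active means compounds that reduced the stress-induced luciferase reporter signal by more than about 70% of percent inhibition, limit read from the data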;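 further: 0% = tunicamycin plus vehicle and 100% = wells without tunicamycin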
NR3A LBD binder: modulators (binders) of human NR3A ligand-binding domain; NR3A LBD differential scanning fluorimetry, Tm shift; 0% = protein alone, 100% = glycine-bound protein; Tm shift relative to glycine control, % at 25 µM; AID 1259313; hit rate 2.5% among 340,000;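 active means melting temperature shift of at least 10% of the positive control shift, at one fixed dose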
CHOP UPR activ: activators of apoptotic arm of unfolded protein response (CHOP) | CHO-CHOP luciferase reporter, UPR activation, luminescence; percent of tunicamycin response over DMSO baseline | activation, % at 10 µM | hit rate 0.34% among 330,000;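 active means at 10 µM dose, activation of 40% or more, normalized to positive control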;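 further: 100% = tunicamycin at 10 µg/mL and 0% = DMSO alone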
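Assay system: CHO cells with stable CHOP pathway luciferase reporter; Buffer or medium: F12 plus 10% serum; Times: 16-18 h cell attachment, then 6 h compound exposure, 37 °C; Signal: luciferase luminescence; Read-out basis: percent activation relative to tunicamycin control; Control set: tunicamycin high control, DMSO low control.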
aDG glyco up: alpha-DG glycosylation activation; activation, % at 10 µM; hit rate 0.22% among 360,000; Pro5-aDG cells, alpha-DG glycosylation AlphaScreen (IIH6); 0% Pro5, 100% B10-LARGE cell signal;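 active means activation of at least 8% versus controls, or a plate z-score of at least 8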;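 further: Pro5 are CHO cells carrying HIG-tagged alpha-DG that lacks glycosylation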
An asterisk follows results filed as active; nt = no result given.

SMILES	UPR XBP1 act	MPTP inh	CHOP inh	NR3A LBD binder	CHOP UPR activ	aDG glyco up
CCCNC(=S)Nc1cc2oc3ccccc3c2cc1OC	5	0	nt	18*	1	0
BrC(=C\c1ccccc1)/C=N/Nc1ccc2nncn2n1	1	10	12	5	6	0
COc1ccc(NC(=O)C2C3CC/C=C\CCC32)cc1 (stereo not given)	0	1	-10	2	5	0
O=C(COc1ccc(/C=N/NC(=O)c2cccnc2)cc1)Nc1ccccc1	2	-1	nt	13*	0	0
O=c1[nH]c(-c2ccc3c(c2)OCO3)nc2c1sc(=S)n2-c1ccccc1	0	0	43	-1	0	1
CCC1NC(=O)c2cccnc2-n2c1nc1ccc(OC)cc1c2=O (stereo not given)	nt	0	nt	nt	nt	0
CCOC(=O)c1nnc(-c2ccc(C)cc2)nc1N1CCSCC1	0	0	41	-2	1	0
CCn1cc(C(=O)NCC(OC)OC)c(=O)c2cc(S(=O)(=O)N(C)C3CCCCC3)ccc21	-7	1	nt	-1	2	0
O=Cc1ccc(OC(=O)c2cc(Cl)nc3ccccc23)cc1	3	-2	85*	2	1	0
COc1ccccc1CNC(=O)COC(=O)CCN1C(=O)C2CC=CCC2C1=O (stereo not given)	nt	0	nt	nt	nt	0
Cn1c(=O)[nH]c(=O)c2c1nc(SCc1ccccc1Cl)n2CC(N)=O	-3	-1	nt	nt	0	0
Cn1c(CNC(=O)c2ccco2)nnc1SCC(=O)Nc1ccccc1Cl	1	0	nt	13*	1	0
O=C(c1cc2n(n1)C(C(F)(F)F)CC(c1ccco1)N2)N1CCc2ccccc2C1 (stereo not given)	4	-5	83*	3	0	0
Cn1c(NCc2ccco2)nc2c1c(=O)n(Cc1ccc(Br)cc1)c(=O)n2C	-8	2	89*	-17	-1	0
COc1ccc([N+](=O)[O-])cc1NC1C2CC3CC(C2)CC1C3 (stereo not given)	1	-1	16	0	1	0
CC(C)(C)Nc1c(C2CCNCC2)nc2c(OCc3ccccc3)cccn12	nt	1	nt	nt	nt	0
Oc1ccc(C[C@H]2CNC(=S)N2CC2CCCN2C[C@H](Cc2ccc(O)cc2)N2C[C@H](Cc3ccc(O)cc3)N(CC3CCCCCC3)C2=S)cc1 (stereo not given in full)	nt	2	nt	28*	nt	0
O=C(NNC(=O)c1ccccc1OCc1ccccc1)c1ccccc1F	3	0	nt	10*	4	0
COc1ccc(-c2noc(CCC(=O)O)n2)cc1	-3	-1	17	0	4	0
Cc1cccc(NC(=O)Nc2ccc(C)cc2Br)c1	5	13	90*	-9	4	0
CC1(C(=O)NCCCN2CCOCC2)Oc2cccnc2NC1=O (stereo not given)	-2	-1	25	0	0	0
CCOc1ccc(CNC(=S)NCc2ccc(OCC)cc2)cc1	3	4	0	-6	0	1
Cc1ccc(NC(=O)Nc2cc(C(F)(F)F)c[nH]c2=O)cc1	2	0	nt	24*	1	0
Cc1cccc(NC(=O)COc2coc(CN3CCc4ccccc4C3)cc2=O)c1	-3	1	nt	-1	3	0
CC(C)(C)C(=O)N1CCN(c2ccc3c(c2)C2CC3CCN2C(=O)OCc2ccccc2)CC1 (stereo not given)	nt	-1	nt	nt	nt	0
SMILES	UPR XBP1 act	MPTP inh	CHOP inh	NR3A LBD binder	CHOP UPR activ	aDG glyco up
CSC1=N/C(=C\c2cccc(F)c2)C(=O)S1	0	1	47	5	-1	0
Cc1ccc(OCc2nnc(NC(=O)Cc3cccs3)s2)cc1	3	nt	65	nt	-3	nt
COc1ccc(C(=O)CC(=O)c2ccccc2O)cc1OC	-2	0	-29	15*	8	0
COc1cccc(CNC(=O)[C@@H]2CCCN2C(=O)[C@@H]2CCCN2C(=O)c2cccs2)c1	nt	0	nt	nt	nt	0
O=C1NN=C(c2ccc(Cl)cc2)CC1c1cccc(Br)c1 (stereo not given)	-1	0	78*	-11	1	0
COc1ccc([C@@H]2C[C@H]3[C@@H](CN2S(=O)(=O)c2ccccc2)C(=O)C[C@@H](c2ccccc2)N3S(=O)(=O)c2ccc(C)cc2)cc1	nt	0	nt	nt	nt	0
Cc1ccccc1C(=O)Nc1ccc(C(=O)N/N=C/c2ccc(O)cc2)cc1	1	1	nt	28*	0	0

From PubChem BioAssay
